# Screening data (PubChem BioAssay)
# STAT3 inh = reduces IL-6 driven STAT3 reporter signal | AID 862 | inhibition, % at 5.5 µM | 0.89% of 190,000 active | U3A cells, IL-6 STAT3-luciferase reporter, luminescence; host cell line lacks STAT1;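 active = inhibition above the mean inhibition across all screened compounds plus 3 SD, cut at about 44% in these data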;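 also: 0% = DMSO only wells and 100% = 100 µM nifuroxazide control wells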
# APP 5'UTR act = APP 5'UTR luciferase reporter activation. activation, % at 2 µM. SH-SY5Y APP 5'UTR luciferase reporter, luminescence; zero percent = DMSO vehicle wells. 1% of 190,000 active. AID 1276;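 active = activation above a set limit, based on mean plus 3 SD of controls, cut at about 140% in these data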
# NF-kB neuron act = compounds increasing NF-kB expression in human neuronal cells; 1.6% of 190,000 active; fold change at 12.5 µM; NF-kB reporter expression; hits give high values; in the data active = fold change above about 3.3
# STAT1 blocker = inhibitors of IFN-gamma induced STAT1 signaling; 0.35% of 200,000 active; AID 920; NIH 3T3 STAT1-luciferase reporter, luminescence; inhibition, % at 5.5 µM;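 active = inhibition above a set limit, the mean inhibition across all tested compounds plus 3 SD, cut at about 34% in these data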;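 also: 0% = IFN-gamma with DMSO and 100% = IFN-gamma with 300 µM nifuroxazide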
# STAT3 act-1 = increases IL-6 driven STAT3 reporter signal | 0.91% of 190,000 active | activation (% of control), % at 5.6 µM | AID 871 | U3A cells, IL-6 STAT3-luciferase reporter, luminescence; 100% = signal with IL-6 EC80 alone;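 active = activation above the screen-wide mean of compound activation plus 3 SD, cut at about 130% in these data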;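 also: 0% = background luminescence of wells with medium and substrate only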
#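 Material: STAT3-luciferase reporter U3A cells; Probe or stimulus: IL-6 (33 ng/mL); Incubation: compound pre-incubation 1 h before IL-6, then 6 h stimulation at 37 °C; Technique: luminescence from STAT3-driven luciferase reporter; Evaluation: % activation versus median of IL-6-stimulated wells; Controls: IL-6-only high control.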
# STAT1 act-1 = activators of IFN-gamma induced STAT1 signaling; NIH 3T3 STAT1-luciferase reporter, luminescence; 100% = IFN-gamma alone, no compound; activation (% of control), % at 5.5 µM; 2.6% of 200,000 active;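 active = activation above the screen-wide mean activation plus 3 SD, cut at about 130% in these data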;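 also: raw ratio to IFN-gamma control signal so 100% means no change and 0% no light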
# STAT3 act-2 = confirmation of STAT3 signaling activators. 64% of 1,200 active. potentiation (% of control), % at 5.7 µM. U3A STAT3-luciferase reporter, IL-6 potentiation, luminescence; U3A cells lack STAT1; 100 means same as IL-6 alone. shares compounds with STAT3 act-1;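 active = percent activation of the STAT3 luciferase reporter above a set limit taken from the earlier primary screen, cut at about 130% in these data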;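 also: 0% = background signal of medium plus substrate and 100% = median of IL-6 with DMSO wells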
# NFkB act STAT3ct = activates NF-kappaB, counter-screen to STAT3 activators; shares compounds with STAT3 act-1; human cells, NF-kappaB reporter activation; activation (% of control), % at 5.7 µM; 11% of 1,200 active; AID 1309; in the data active = activation above about 120%;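 also: reporter induced by TNF-alpha stimulation; 100% = median of stimulated DMSO wells and 0% = no signal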
# STAT1 act-2 = STAT1 activation in STAT3 activator counter-screen. shares compounds with STAT3 act-1. NIH 3T3 STAT1-luciferase reporter, IFN-gamma, luminescence. activation (% of control), % at 5.7 µM. 13% of 1,200 active;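 active = activation above the solvent-only control well mean plus 3 SD, set per screening run, cut at about 120% in these data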;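 also: 100% = IFN-gamma with DMSO median signal so 100% means no change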
# An asterisk follows results filed as active; i = inactive; . = no result shown. The list is not random: actives were taken first. Their share in the collection is about 5.1%.
SMILES,STAT3 inh,APP 5'UTR act,NF-kB neuron act,STAT1 blocker,STAT3 act-1,STAT1 act-1,STAT3 act-2,NFkB act STAT3ct,STAT1 act-2
CC(=O)Nc1ccc(NC(=O)/C=C/c2ccc3c(c2)OCO3)cc1,1,32,1.3,-11,104,108,.,.,.
N#C/C(=C\c1ccccc1[N+](=O)[O-])c1nc(C2CC2)cs1,-48,18,2.8,-7,146*,106,154*,106,110
COc1ccc(C2=Nn3c(nnc3-c3ccccc3OC)SC2)cc1OC,-54,-96,1.4,6,150*,95,127,128*,94
CCOC(=O)c1[nH]c2ccccc2c1NC(=S)Nc1ccccc1C,-60,-14,1.7,10,152*,91,155*,104,89
Cc1ccccc1Cn1ccc(=NCc2ccccc2)cc1,29,-2,0.76,33,78,71,.,.,.
CCCCCOP(=O)(OCCCCC)C1(NS(=O)(=O)c2ccccc2)C=CC(=O)c2ccccc21 (stereo unspecified),-46,13,0.64,-8,137*,107,120,108,104
COc1ccc2c(c1)c1nnc(SC)nc1n2C,-65,11,1.3,-27,160*,124,171*,113,128*
C/C(CC(=O)Nc1cccc(Cl)c1Cl)=N\NC(=O)c1ccccc1C,6,-8,1.1,-3,97,101,.,.,.
CSCCC(NC(=O)c1ccc(C(C)(C)C)cc1)C(=O)O (stereo unspecified),-6,-6,0.99,3,105,98,.,.,.
COc1ccc(COC(=O)NNC(=O)c2ccc(OC)cc2)cc1,10,1,1,-4,93,105,.,.,.
O=C(CSc1nnc(-c2ccc(O)cc2)n1Cc1ccccc1)NNC(=O)c1ccc(Br)cc1,-1,5,1,-4,99,104,.,.,.
COc1ccc(C)c2sc(=NC(=O)c3ccccc3)n(C)c12,-33,32,3.6*,-22,136*,120,139*,148*,182*
Oc1ccccc1-c1nc(N2CCN(Cc3ccccc3)CC2)c2ccccc2n1,-52,-9,1.2,2,146*,98,141*,104,101
Cc1cccc(C2c3[nH]c4ccccc4c3CCN2Cc2cccn2-c2ncccn2)c1 (stereo unspecified),-54,16,1.1,4,149*,95,156*,106,98
O=C(Nc1c(C(=O)O)[nH]c2ccccc12)NC1CCCCC1,-76,3,0.97,2,164*,98,159*,106,106
NNc1ncnc2sc3c(c12)CCC3,-40,12,0.88,19,139*,84,137*,102,92
CCN(CC)CCNC(=O)c1cc2c(-c3ccc(Cl)cc3)nn(C)c2s1,-80,-9,0.78,8,177*,93,165*,106,97
O=C(O)CCCC(=O)Nc1ccc(OCc2nc3ccccc3s2)cc1,-36,17,1.3,-17,136*,115,126,104,119
Cc1cccc(C2c3[nH]c4ccccc4c3CCN2C(=O)c2cc(CC(C)C)nc(C)n2)n1 (stereo unspecified),-42,1,0.76,7,153*,93,151*,109,102
O=C(Cc1cccs1)Nc1ccccn1,-64,2,1.1,3,157*,100,137*,102,95
Clc1cccc(Cl)c1Cn1cnc2c(N3CCCCCC3)ncnc21,-41,16,0.91,-4,138*,103,139*,105,103
Cc1ccc(C(=O)Nc2nc3ccc(S(C)(=O)=O)cc3s2)o1,11,103,2.1,-22,93,121,.,.,.
CCc1ccc(NC(=O)c2cnc3scc(C)n3c2=O)cc1,-68,61,2.1,-32,154*,126,165*,115,138*
COc1ccc(NC(=O)CCCc2c[nH]c3ccccc23)cc1OC,-5,-15,1.2,-11,102,110,.,.,.
O=C(/C=C/c1ccccc1[N+](=O)[O-])c1ccccc1Br,6,17,1.6,-10,99,108,.,.,.
SMILES,STAT3 inh,APP 5'UTR act,NF-kB neuron act,STAT1 blocker,STAT3 act-1,STAT1 act-1,STAT3 act-2,NFkB act STAT3ct,STAT1 act-2
COc1ccccc1CCc1nnc(CCC(=O)N(C)Cc2ccncc2C)o1,0,18,1.1,5,106,95,.,.,.
CN(C)C(CNC(=O)c1ccc2c(=O)n(-c3ccccc3F)c(=S)[nH]c2c1)Cc1ccccc1 (stereo unspecified),11,14,0.98,9,97,90,.,.,.
Cc1ccc(S(=O)(=O)NNC(=O)c2csnn2)cc1,16,-8,1.1,7,88,93,.,.,.
CN(C)c1ccc(/C=N/NC(=S)NCc2ccco2)cc1,13,32,1,-5,92,104,.,.,.
COC(=O)CNC(=O)COC(=O)/C=C/c1ccccc1[N+](=O)[O-],-35,30,0.8,22,144*,78,140*,103,76
O=C(c1ccc2ccccc2n1)N1CCN(c2ccccc2O)CC1,-61,43,1.1,0,157*,100,158*,103,102
O=S(=O)(c1ccccc1)N1CCN(c2cc(-c3ccccc3)nc3ncnn23)CC1,16,-4,0.6,32,93,72,.,.,.
COCCNC(=O)/C(C#N)=c1\s/c(=C\c2ccccc2OC(F)F)c(=O)n1Cc1ccccc1,3,-9,1.1,-8,102,105,.,.,.
COc1ccc(NC(=O)CSc2nnnn2C)c([N+](=O)[O-])c1,-1,-15,1.2,-3,103,102,.,.,.
O=C(Nc1cccc(-c2nc3ccccc3s2)c1)c1cc(=O)c2ccccc2o1,-8,26,0.65,-10,102,109,.,.,.
COc1ccccc1CCNC(=O)CSc1nnc2ccc(-c3ccncc3)nn12,6,16,1.1,0,98,100,.,.,.
CCOC1OC(=O)C(Cl)=C1Nc1cc(C)ccc1C (stereo unspecified),3,2,1.6,-6,103,103,.,.,.
Cc1cccc(C2c3[nH]c4ccccc4c3CCN2C(=O)c2nn(C)c(=O)c3ccccc23)n1 (stereo unspecified),-38,-7,0.47,1,137*,98,132,106,94
